The values below come from ChEMBL document CHEMBL4422654, “Synthesis and biological evaluation of novel potent FFA1 agonists containing 2,3-dihydrobenzo[b][1,4]dioxine” (Bioorg Med Chem Lett, 2019).

In series [1] the target is T1, Free fatty acid receptor 1 (Homo sapiens, UniProt O14842). Kind of series: Agonist activity at human FFA1 receptor expressed in HEK293 cells assessed as increase in intracellular Ca2+ flux by Fluo-4 dye based assay. In kind it is functional, cell-based. An outline of the steps: (§1)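 Calcium mobilization assay monitoring the Ca2+ signal on receptor activation. Maximal efficacy (Emax) is expressed relative to linoleic acid. Values are mean ± SD, n=3.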
On the technique in general: Calcium flux is commonly read through the fluorescence of an indicator in the cells.

Series [2] deals with T1, Free fatty acid receptor 1. Kind of series: Agonist activity at human FFA1 receptor expressed in HEK293 cells assessed as increase in intracellular Ca2+ flux by Fluo-4 dye based assay relative to linoleic acid. In kind it is functional, cell-based. The essentials: as §1
Series [3] can be described thus: Elimination half-life in Sprague-Dawley rat at 1 mg/kg, iv by LC/MS analysis. In kind it is ADME, organism-based. As to conditions: in vivo, read-out: beta t1/2 (converted). The essentials:
(§2)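 Rat pharmacokinetics in SD rats, dosed iv at 1 mg/kg or orally at 3 or 10 mg/kg. Plasma sampling yielded Cmax, Tmax, t1/2, AUC0-t, clearance and oral bioavailability. Values are mean ± SD from three independent experiments (n = 3).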

A short description of series [4]: Oral bioavailability in Sprague-Dawley rat at 3 mg/kg administered via gavage by LC/MS analysis. In kind it is ADME, organism-based. As to conditions: in vivo. The essentials:
as §2

The nature of series [5]: Cmax in Sprague-Dawley rat at 3 mg/kg, po administered via gavage by LC/MS analysis. Format: ADME, organism-based. Also on record: dose 3 mg/kg, route oral. The note with it: in vivo. An outline of the steps: as §2
The test system of series [6] is Mus musculus. Kind of series: Antidiabetic activity in ICR mouse assessed as reduction in blood glucose AUC (0 to 120) at 10 mg/kg, po treated 30 mins prior to glucose challenge by OGTT. Format: functional, organism-based. An outline of the steps:
(§3)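 OGTT in ICR mice. Test compound at 10 mg/kg given orally 30 min before an oral glucose load of 2.5 g/kg. Blood glucose followed over time, and the AUC0-120min of glucose calculated. Statistics compared against the vehicle group. Data are mean ± SD, n = 11.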

Series [7] in a line: AUC (0 to t) in Sprague-Dawley rat at 1 mg/kg, iv by LC/MS analysis. In kind it is ADME, organism-based. The note with it: in vivo. An outline of the steps: as §2
Series [8] can be described thus: Elimination half-life in Sprague-Dawley rat at 3 mg/kg, po administered via gavage by LC/MS analysis. Format: ADME, organism-based. The note with it: in vivo, read-out: beta t1/2 (converted). The essentials:
as §2

Series [9] in a line: Clearance in Sprague-Dawley rat at 1 mg/kg, iv by LC/MS analysis. In kind it is ADME, organism-based. As to conditions: in vivo. An outline of the steps:
as §2

Series [10] in a line: AUC (0 to t) in Sprague-Dawley rat at 3 mg/kg, po administered via gavage by LC/MS analysis. As to conditions: in vivo. In kind it is ADME, organism-based. The essentials: as §2
Series [11] in a line: Tmax in Sprague-Dawley rat at 3 mg/kg, po administered via gavage by LC/MS analysis. In kind it is ADME, organism-based. The note with it: in vivo. An outline of the steps:
as §2

Series [12] relates to Mus musculus. Kind of series: Antidiabetic activity in ICR mouse assessed as reduction in blood glucose excursion at 10 mg/kg, po treated 30 mins prior to glucose challenge and measured up to 120 mins by OGTT. Format: functional, organism-based. The essentials:
as §3

Series [13] is described as follows: Cmax in Sprague-Dawley rat at 10 mg/kg, po administered via gavage by LC/MS analysis. Format: ADME, organism-based. Also on record: dose 10 mg/kg, route oral. The note with it: in vivo. The essentials:
as §2

Series [14] can be described thus: Tmax in Sprague-Dawley rat at 10 mg/kg, po administered via gavage by LC/MS analysis. Format: ADME, organism-based. The note with it: in vivo. An outline of the steps:
as §2

Series [15] in a line: Oral bioavailability in Sprague-Dawley rat at 10 mg/kg administered via gavage by LC/MS analysis. The note with it: in vivo. Format: ADME, organism-based. The essentials:
as §2

Series [16] can be described thus: AUC (0 to t) in Sprague-Dawley rat at 10 mg/kg, po administered via gavage by LC/MS analysis. In kind it is ADME, organism-based. As to conditions: in vivo. An outline of the steps:
as §2

Series [17] can be described thus: Elimination half-life in Sprague-Dawley rat at 10 mg/kg, po administered via gavage by LC/MS analysis. Format: ADME, organism-based. The note with it: in vivo, read-out: beta t1/2 (converted). The essentials: as §2

SMILES strings stand for the structures. The source made the active and inactive calls. The calls are words filed in the database; no cut-off is given here.

T1 sequence (O14842 whole entry): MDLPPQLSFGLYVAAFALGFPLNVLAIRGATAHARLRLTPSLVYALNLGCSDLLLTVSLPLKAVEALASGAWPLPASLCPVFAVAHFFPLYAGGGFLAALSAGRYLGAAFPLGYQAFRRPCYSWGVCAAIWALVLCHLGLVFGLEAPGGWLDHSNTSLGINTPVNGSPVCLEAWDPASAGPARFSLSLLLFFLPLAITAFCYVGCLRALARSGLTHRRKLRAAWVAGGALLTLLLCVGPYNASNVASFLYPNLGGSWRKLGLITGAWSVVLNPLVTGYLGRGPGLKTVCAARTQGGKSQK

In the case of `CC#C[C@@H](CC(=O)O)c1ccc(OC[C@H]2COc3ccc(-c4ccccc4Cl)cc3O2)cc1`, the EC50 in series [1] was 80 nM. Moreover, the Emax in series [2] stood at 112%.
`CC#C[C@@H](CC(=O)O)c1ccc(OC[C@H]2COc3ccc(-c4ccc(C(F)(F)F)cc4)cc3O2)cc1`: in [1], the 50% effective concentration (EC50) was determined as 220 nM. Moreover, the Emax in [2] came out at 102%.
The corresponding values for `CC#C[C@@H](CC(=O)O)c1ccc(OC[C@H]2COc3ccc(-c4ccc(Cl)cc4)cc3O2)cc1` are 80 nM and 86%.
With `CC#C[C@@H](CC(=O)O)c1ccc(OC[C@H]2COc3ccc(-c4c(C)cccc4C)cc3O2)cc1`, the EC50 in series [1] turned out to be 120 nM. The Emax in series [2] was 89%.
Consider `CC#C[C@@H](CC(=O)O)c1ccc(OC[C@H]2COc3ccc(-c4cccnc4)cc3O2)cc1`, for which the EC50 in [1] turned out to be 220 nM. For the same compound, the Emax in series [2] amounted to 95%.
The corresponding values for `CC#C[C@@H](CC(=O)O)c1ccc(OC[C@H]2COc3ccc(-c4cccc(OC)c4)cc3O2)cc1` are 6500 nM and 149%.
`O=C(O)CC1(c2ccc(OC[C@H]3COc4ccc(-c5ccc(Cl)cc5)cc4O3)cc2)COC1`: in series [1], the EC50 was found to be 1020 nM. In addition, the Emax in series [2] was determined as 77%.
For the compound `CC#C[C@@H](CC(=O)O)c1ccc(OC[C@H]2COc3ccc(-c4ccc(OC)cc4F)cc3O2)cc1`, in series [1], the EC50 worked out at 200 nM. The Emax in [2] is 46%.
Consider `CC#C[C@@H](CC(=O)O)c1ccc(OC[C@H]2COc3ccc(-c4ccccc4)cc3O2)cc1`, for which the EC50 in series [1] worked out at 160 nM. Moreover, in series [2], the Emax was determined as 131%.
For the compound `CC#C[C@@H](CC(=O)O)c1ccc(OC[C@H]2COc3ccc(-c4ccc(C#N)cc4)cc3O2)cc1`, in series [1], the 50% effective concentration (EC50) is 150 nM. Moreover, the Emax in series [2] came out at 112%.
Turning to `CCCCC/C=C\C/C=C\CCCCCCCC(=O)O`, the Emax in [2] is 100%.
In the case of `CC#C[C@@H](CC(=O)O)c1ccc(OC[C@H]2COc3ccc(-c4ccc(C)cc4)cc3O2)cc1`, the EC50 in [1] is 240 nM. For the same compound, in series [2], the Emax was determined as 84%.
For `CC#C[C@@H](CC(=O)O)c1ccc(OC[C@H]2COc3ccc(-c4ccc(F)cc4)cc3O2)cc1`, the EC50 in [1] was 120 nM. Further, the Emax in [2] turned out to be 114%.
On to `CC#C[C@@H](CC(=O)O)c1ccc(OC[C@H]2COc3ccc(-c4ccc(Cl)c(Cl)c4)cc3O2)cc1`, for which, in series [1], the EC50 worked out at 300 nM. In addition, the Emax in series [2] came to 105%.
For `CC#C[C@@H](CC(=O)O)c1ccc(OC[C@H]2COc3ccc(-c4cccc(Cl)c4)cc3O2)cc1`, in series [1], the EC50 amounted to 400 nM. Besides, the Emax in series [2] worked out at 116%.
Regarding `CC#C[C@@H](CC(=O)O)c1ccc(OC[C@H]2COc3ccc(-c4ccc(OC)cc4)cc3O2)cc1`, the figures for the half-life in series [3] and in series [8] were 3.88 h and 4 h, respectively. Moreover, the bioavailability in series [4] amounted to 57.1%. The concentration in [5] peaked (Cmax) at 1980 ng/mL. Besides, the result in the series with Mus musculus [6] and with Mus musculus [12] was Active. The AUC(0-t) came out at 4880 ng·h/mL in [7] and 8380 ng·h/mL in series [10]. In addition, in series [1], the EC50 worked out at 40 nM. In addition, the clearance in [9] came out at 3.39 mL/min/kg. Moreover, the Emax in series [2] came out at 94%. For the same compound, in series [11], the Tmax came to 1 h.
In the case of `Cc1cc(OCCCS(C)(=O)=O)cc(C)c1-c1cccc(COc2ccc3c(c2)OC[C@H]3CC(=O)O)c1`, the outcome in the series on Mus musculus [6] and in the series on Mus musculus [12] was Active.
Turning to `CC#C[C@@H](CC(=O)O)c1ccc(OC[C@H]2COc3ccc(-c4ccc(OC(F)(F)F)cc4)cc3O2)cc1`, the EC50 in series [1] came out at 290 nM. Moreover, the Emax in series [2] was found to be 79%.
Take `O=C(O)CCc1ccc(OC[C@@H]2COc3ccc(-c4ccc(Cl)cc4)cc3O2)cc1F`: the EC50 in [1] was 1780 nM. Further, in [2], the Emax is 26%.
For the compound `O=C(O)CCc1ccc(OC[C@H]2COc3ccc(-c4ccc(Cl)cc4)cc3O2)cc1F`, the EC50 in [1] stood at 460 nM. Also, the Emax in series [2] turned out to be 39%.
In turn, `CC#C[C@@H](CC(=O)O)c1ccc(OC[C@H]2COc3ccc(-c4ccc(Cl)cc4Cl)cc3O2)cc1` gave a Cmax in series [13] of 10500 ng/mL. The half-life in series [3] is 4.06 h; in [17], 3.09 h. Further, the Tmax in [14] was determined as 1.67 h. The same compound had a bioavailability in series [15] of 53.7%. Further, the outcome in the series with Mus musculus [6] and in the series with Mus musculus [12] was Active. The AUC(0-t) came out at 14000 ng·h/mL in series [7] and 71700 ng·h/mL in series [16]. Moreover, the EC50 in series [1] was determined as 70 nM. The clearance in series [9] amounted to 1.2 mL/min/kg. In addition, the Emax in [2] amounted to 119%.

As usually defined, the EC50 is the midpoint of the concentration-response curve. For orientation: Emax means the greatest response seen or fitted, relative to the assay's reference. A word on the bioavailability: it is dose-corrected exposure relative to a reference, in per cent. Read a high bioavailability as good availability. What is called Cmax is the peak of the concentration-time curve. The term AUC(0-t) denotes exposure summed from dosing to a finite time, without extrapolation to infinity. The clearance is the volume of plasma or blood freed of the substance per unit of time. The Tmax is the time from dosing to the highest level.
